Test system: Fibroblast
Assay: Multiplex assay against human fibroblast
Format: toxicity, cell-based
Procedure, shortened: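 Values for tubulin, mitochondrial-mass and membrane-permeability phenotypes are per cents of cells with healthy nuclei. These cells were identified by CellPathfinder machine-learning gating of live cells that had been stained at seeding with Hoechst33342, BioTracker Green Microtubule Cytoskeleton Dye, MitoTracker Red and Annexin V Alexa Fluor 680 and imaged on a CQ1 microscope at 37°C and 5% CO2 after compound addition. The gating first set Hoechst high-intensity objects apart from normal cells, then split normal cells into healthy, pyknosed or fragmented nuclei, and pyknosed cells into mitotic or apoptotic.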

[1] = 12 h, 1 µM, compound concentration 1 uM, replicate 1
[2] = 12 h, 1 µM, compound concentration 1 uM, replicate 2
[3] = 12 h, 10 µM, compound concentration 10 uM, replicate 1
[4] = 12 h, 10 µM, compound concentration 10 uM, replicate 2
[5] = 24 h, 1 µM, compound concentration 1 uM, replicate 1
[6] = 24 h, 1 µM, compound concentration 1 uM, replicate 2
[7] = 24 h, 10 µM, compound concentration 10 uM, replicate 1
[8] = 24 h, 10 µM, compound concentration 10 uM, replicate 2
[9] = 48 h, 1 µM, compound concentration 1 uM, replicate 1
[10] = 48 h, 1 µM, compound concentration 1 uM, replicate 2
[11] = 48 h, 10 µM, compound concentration 10 uM, replicate 1
[12] = 48 h, 10 µM, compound concentration 10 uM, replicate 2

For `CCCCCC(O)/C=C/[C@H]1C(=O)CC(O)C1C/C=C\CCCC(=O)O` (some centres undefined), the “Population Apoptotic (%)” value [1] was 52%, the “Population Fragmented Nuclei (%)” value [1] was 24% and the “Population Healthy Nuclei (%)” value [1] was 65%. The “Population Hoechst High Intensity Objects (%)” value [1] was 1%, the “Population Membrane Permeable-Phenotype (%)” value [1] was 0% and the “Population Mitochondria Different-Phenotype (%)” value [1] was 4%. The “Population Mitotic Cells (%)” value [1] was 47%, the “Population Normal (%)” value [1] was 98% and the “Population Pyknosed Nuclei (%)” value [1] was 10%. The “Population Tubulin-Different-Phenotype (%)” value [1] was 19%, the “Total Cell Count” value [1] was 172 and the “Population Apoptotic (%)” value [2] was 50%. For the same molecule, the “Population Fragmented Nuclei (%)” value [2] was 40%, the “Population Healthy Nuclei (%)” value [2] was 41% and the “Population Hoechst High Intensity Objects (%)” value [2] was 2%. For the same molecule, the “Population Membrane Permeable-Phenotype (%)” value [2] was 7%, the “Population Mitochondria Different-Phenotype (%)” value [2] was 20% and the “Population Mitotic Cells (%)” value [2] was 50%. The “Population Normal (%)” value [2] was 97%, the “Population Pyknosed Nuclei (%)” value [2] was 18% and the “Population Tubulin-Different-Phenotype (%)” value [2] was 52%. For the same molecule, the “Total Cell Count” value [2] was 169, the “Population Apoptotic (%)” value [3] was 42% and the “Population Fragmented Nuclei (%)” value [3] was 16%. The “Population Healthy Nuclei (%)” value [3] was 69%, the “Population Hoechst High Intensity Objects (%)” value [3] was 0% and the “Population Membrane Permeable-Phenotype (%)” value [3] was 0%. The “Population Mitochondria Different-Phenotype (%)” value [3] was 1%, the “Population Mitotic Cells (%)” value [3] was 57% and the “Population Normal (%)” value [3] was 99%. For the same molecule, the “Population Pyknosed Nuclei (%)” value [3] was 13%, the “Population Tubulin-Different-Phenotype (%)” value [3] was 16% and the “Total Cell Count” value [3] was 139. The “Population Apoptotic (%)” value [4] was 34%, the “Population Fragmented Nuclei (%)” value [4] was 20% and the “Population Healthy Nuclei (%)” value [4] was 56%. The “Population Hoechst High Intensity Objects (%)” value [4] was 2%, the “Population Membrane Permeable-Phenotype (%)” value [4] was 3% and the “Population Mitochondria Different-Phenotype (%)” value [4] was 7%. For the same molecule, the “Population Mitotic Cells (%)” value [4] was 65%, the “Population Normal (%)” value [4] was 97% and the “Population Pyknosed Nuclei (%)” value [4] was 23%. The “Population Tubulin-Different-Phenotype (%)” value [4] was 41%, the “Total Cell Count” value [4] was 101 and the “Population Apoptotic (%)” value [5] was 35%. For the same molecule, the “Population Fragmented Nuclei (%)” value [5] was 20%, the “Population Healthy Nuclei (%)” value [5] was 70% and the “Population Hoechst High Intensity Objects (%)” value [5] was 0%. The “Population Membrane Permeable-Phenotype (%)” value [5] was 0%, the “Population Mitochondria Different-Phenotype (%)” value [5] was 2% and the “Population Mitotic Cells (%)” value [5] was 64%. For the same molecule, the “Population Normal (%)” value [5] was 99%, the “Population Pyknosed Nuclei (%)” value [5] was 8% and the “Population Tubulin-Different-Phenotype (%)” value [5] was 21%. For the same molecule, the “Total Cell Count” value [5] was 169, the “Population Apoptotic (%)” value [6] was 50% and the “Population Fragmented Nuclei (%)” value [6] was 41%. The “Population Healthy Nuclei (%)” value [6] was 50%, the “Population Hoechst High Intensity Objects (%)” value [6] was 1% and the “Population Membrane Permeable-Phenotype (%)” value [6] was 4%. The “Population Mitochondria Different-Phenotype (%)” value [6] was 10%, the “Population Mitotic Cells (%)” value [6] was 50% and the “Population Normal (%)” value [6] was 98%. For the same molecule, the “Population Tubulin-Different-Phenotype (%)” value [6] was 47%, the “Total Cell Count” value [6] was 184 and the “Population Apoptotic (%)” value [7] was 61%. For the same molecule, the “Population Fragmented Nuclei (%)” value [7] was 17%, the “Population Healthy Nuclei (%)” value [7] was 72% and the “Population Hoechst High Intensity Objects (%)” value [7] was 2%. For the same molecule, the “Population Membrane Permeable-Phenotype (%)” value [7] was 1%, the “Population Mitochondria Different-Phenotype (%)” value [7] was 3% and the “Population Mitotic Cells (%)” value [7] was 38%. For the same molecule, the “Population Normal (%)” value [7] was 97%, the “Population Pyknosed Nuclei (%)” value [7] was 9% and the “Population Tubulin-Different-Phenotype (%)” value [7] was 21%. The “Total Cell Count” value [7] was 138, the “Population Apoptotic (%)” value [8] was 33% and the “Population Fragmented Nuclei (%)” value [8] was 18%. The “Population Healthy Nuclei (%)” value [8] was 59%, the “Population Hoechst High Intensity Objects (%)” value [8] was 4% and the “Population Membrane Permeable-Phenotype (%)” value [8] was 3%. The “Population Mitochondria Different-Phenotype (%)” value [8] was 1%, the “Population Mitotic Cells (%)” value [8] was 66% and the “Population Normal (%)” value [8] was 95%. For the same molecule, the “Population Pyknosed Nuclei (%)” value [8] was 21%, the “Population Tubulin-Different-Phenotype (%)” value [8] was 29% and the “Total Cell Count” value [8] was 101. For the same molecule, the “Population Apoptotic (%)” value [9] was 50%, the “Population Fragmented Nuclei (%)” value [9] was 27% and the “Population Healthy Nuclei (%)” value [9] was 66%. For the same molecule, the “Population Hoechst High Intensity Objects (%)” value [9] was 3%, the “Population Membrane Permeable-Phenotype (%)” value [9] was 0% and the “Population Mitochondria Different-Phenotype (%)” value [9] was 2%. The “Population Mitotic Cells (%)” value [9] was 50%, the “Population Normal (%)” value [9] was 96% and the “Population Pyknosed Nuclei (%)” value [9] was 5%. The “Population Tubulin-Different-Phenotype (%)” value [9] was 19%, the “Total Cell Count” value [9] was 175 and the “Population Apoptotic (%)” value [10] was 30%. For the same molecule, the “Population Fragmented Nuclei (%)” value [10] was 47%, the “Population Healthy Nuclei (%)” value [10] was 46% and the “Population Hoechst High Intensity Objects (%)” value [10] was 2%. For the same molecule, the “Population Membrane Permeable-Phenotype (%)” value [10] was 3%, the “Population Mitochondria Different-Phenotype (%)” value [10] was 7% and the “Population Mitotic Cells (%)” value [10] was 70%. For the same molecule, the “Population Normal (%)” value [10] was 97%, the “Population Tubulin-Different-Phenotype (%)” value [10] was 42% and the “Total Cell Count” value [10] was 186. For the same molecule, the “Population Apoptotic (%)” value [11] was 63%, the “Population Fragmented Nuclei (%)” value [11] was 17% and the “Population Healthy Nuclei (%)” value [11] was 74%. For the same molecule, the “Population Hoechst High Intensity Objects (%)” value [11] was 4%, the “Population Membrane Permeable-Phenotype (%)” value [11] was 0% and the “Population Mitochondria Different-Phenotype (%)” value [11] was 0%. For the same molecule, the “Population Mitotic Cells (%)” value [11] was 36%, the “Population Normal (%)” value [11] was 95% and the “Population Pyknosed Nuclei (%)” value [11] was 8%. The “Population Tubulin-Different-Phenotype (%)” value [11] was 14%, the “Total Cell Count” value [11] was 141 and the “Population Apoptotic (%)” value [12] was 33%. For the same molecule, the “Population Fragmented Nuclei (%)” value [12] was 30%, the “Population Healthy Nuclei (%)” value [12] was 61% and the “Population Hoechst High Intensity Objects (%)” value [12] was 0%. For the same molecule, the “Population Membrane Permeable-Phenotype (%)” value [12] was 6%, the “Population Mitochondria Different-Phenotype (%)” value [12] was 3% and the “Population Mitotic Cells (%)” value [12] was 66%. For the same molecule, the “Population Normal (%)” value [12] was 99%, the “Population Tubulin-Different-Phenotype (%)” value [12] was 47% and the “Total Cell Count” value [12] was 104.
